Test results reported in publication PMC13334471 (Journal of molecular and cellular cardiology, 2026).

What was measured:
[1] = molecular target: tropomyosin (rabbit cardiac α-tropomyosin) (Oryctolagus cuniculus, UniProt P58772); assay: LSPR binding of cTnT-C14 peptides to immobilized tropomyosin; conditions: peptide 2 μM, mutants vs WT
Method in brief: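 Rabbit cardiac α-Tm immobilized on a carboxyl-gold LSPR chip from 50 μg/mL in 10 mM Na acetate pH 4.0. Blocked with 1 M ethanolamine, then 1 mM 6-mercapto-1-hexanol in 30% EtOH. Peptides flowed at 20 μL/min for 4 min in 0.1 M KCl, 3 mM MgCl2, 10 mM imidazole-HCl pH 7.0; buffer dissociation to baseline or plateau. Plateau Δpm taken; 1:1 fit; KD = koff/kon.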

F-actin = F-actin (Oryctolagus cuniculus, UniProt P68135); assay: LSPR direct binding of cTnT-C14 peptides to immobilized F-actin; parameters: species or system rabbit; conditions: mutants vs WT
Method in brief: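 Rabbit back-muscle F-actin immobilized on a carboxyl-gold LSPR chip with no Tm, run as for the Tm binding assay. Chip blocked with ethanolamine and 6-mercapto-1-hexanol. Peptides flowed at 20 μL/min in 0.1 M KCl, 3 mM MgCl2, 10 mM imidazole-HCl pH 7.0, then buffer dissociation. Plateau Δpm taken; rate constants from 1:1 fit; KD = koff/kon.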

**Q.** What does the source list for INVLRNRINDNQKV [E16]?
**A.** Tm binding / binding signal (in words) [1]: non-Tm-binding; F-actin binding / binding signal (in words) (F-actin): non-actin-binding
